Legend:
JURKAT = experiment: CellTiter-Glo luminescent cell viability assay; type: cell-based, human; details: 24 h, doses 0, 2, 10, 50, 250, 500 µM, p<0.05
In short: (§1)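 Cells grown in RPMI 1640 with 10% FBS, 1.5 mM L-glutamine and penicillin/streptomycin at 37 °C, 5% CO2. Seeded at 2.5 x 10³ cells/well and exposed 24 h to ethanol-dissolved test compound (0, 2, 10, 50, 250, 500 µM) with 0.1% ethanol vehicle. ATP luminescence normalized to vehicle (100%). IC50 taken from linear regression. Lowest significant dose set by one-way ANOVA/Tukey, p<0.05. Triplicates, three independent experiments.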

non-tumor cells (CD34+) [1] = experiment: Hoechst 33342 nuclear morphological analysis of apoptosis; type: cell-based; details: 24 h, read-out: AP50 (50% induction of apoptosis), Hoechst 33342 staining (Hoe)
In short: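 CD34+ cells treated 24 h across the IC25–IC50 range, then pelleted (400 g, 4 °C) and fixed in 4% paraformaldehyde/PBS. Cytospins were air-dried and stained with 10 μg/ml Hoechst 33342 for 10 min in the dark, then viewed by fluorescence microscopy. 200 cells were scored per sample as % apoptotic nuclei (shrinkage, blebbing, chromatin condensation, apoptotic bodies). AP50 = concentration giving 50% apoptosis.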

THP-1 [2] = experiment: Hoechst 33342 nuclear morphological analysis of apoptosis; type: cell-based; details: Homo sapiens, THP-1, 24 h, read-out: AP50 (50% induction of apoptosis), Hoechst 33342 staining (Hoe)
In short: (§2)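 Seeded at 0.5 x 10⁶ cells/well in 12-well plates and treated 24 h. Cells were pelleted (400 g, 5 min, 4 °C), washed in PBS, fixed in 4% paraformaldehyde, cytospun, air-dried, then stained with 10 μg/ml Hoechst 33342 for 10 min in the dark. Fluorescence microscopy: 200 cells counted, scored by condensed/intense nuclei, shrinkage, blebbing and apoptotic bodies. % apoptotic nuclei calculated. AP50 = concentration giving 50% apoptotic cells.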

HL60 [3] = experiment: as above; type: cell-based; details: Homo sapiens, HL-60, 24 h, read-out: AP50 (50% induction of apoptosis), Hoechst 33342 staining (Hoe)
In short: as §2

KG1a [4] = experiment: Cell cycle analysis, propidium iodide flow cytometry; type: cell-based, human; details: IC50 dose, 24 h, vehicle control G2/M = 18.7%
In short: (§3)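 Seeded at 0.5 x 10^6 cells per well in 12-well plates and treated 24 h at the IC50 concentration of each test compound from CellTiter-Glo. Cells were pelleted (400 g, 5 min), PBS-washed and fixed in 80% ethanol overnight at -20 °C. Staining used 50 µg/mL PI plus RNase overnight at 4 °C.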

KG1a [5] = experiment: CellTiter-Glo luminescent cell viability assay; type: cell-based, human; details: 24 h
In short: as §1

HL60 [6] = experiment: Cell cycle analysis, propidium iodide flow cytometry; type: cell-based, human; details: HL60, IC50 dose, 24 h; vehicle control S = 33.6%
In short: as §3

K562 [7] = experiment: CellTiter-Glo luminescent cell viability assay; type: cell-based, human; details: K562, 24 h, doses 0, 2, 10, 50, 250, 500 µM, p<0.05
In short: as §1

K562 [8] = experiment: Hoechst 33342 nuclear morphological analysis of apoptosis; type: cell-based; details: Homo sapiens, K562, 24 h, read-out: AP50 (50% induction of apoptosis), Hoechst 33342 staining (Hoe)
In short: as §2

CCRF-CEM [9] = experiment: Cell cycle analysis, propidium iodide flow cytometry; type: cell-based, human; details: IC50 dose, 24 h, vehicle control G0/G1 = 41.9%
In short: as §3

[10] = tested on: non-tumor cord blood (CD34+) cells; experiment: CellTiter-Glo luminescent cell viability assay; type: cell-based; details: 24 h
In short: as §1

MOLT-3 = experiment: Hoechst 33342 nuclear morphological analysis of apoptosis; type: cell-based; details: Homo sapiens, MOLT-3, 24 h, read-out: AP50 (50% induction of apoptosis), Hoechst 33342 staining (Hoe)
In short: as §2

CCRF-CEM [11] = experiment: NucView caspase 3 activity assay by flow cytometry; type: cell-based, human; details: 24 h
In short: (§4)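 Seeded at 0.5 x 10⁶ cells/well and treated 24 h, with series of 0–50 or 0–250 µM depending on compound. Normalized to vehicle (0% apoptosis). Mean ± STD, three independent experiments in triplicate. One-way ANOVA/Tukey, p<0.05. AP50 = concentration giving 50% apoptotic cells.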

non-tumor cells (CD34+) [12] = experiment: NucView caspase 3 activity assay by flow cytometry; type: cell-based; details: 24 h
HL60 [13] = experiment: NucView caspase 3 activity assay by flow cytometry; type: cell-based, human
In short: as §4

U937 [14] = experiment: Hoechst 33342 nuclear morphological analysis of apoptosis; type: cell-based; details: Homo sapiens, U-937, 24 h, read-out: AP50 (50% induction of apoptosis), Hoechst 33342 staining (Hoe)
In short: as §2

KG1a [15] = experiment: as above; type: cell-based; details: Homo sapiens, KG-1a, 24 h, read-out: AP50 (50% induction of apoptosis), Hoechst 33342 staining (Hoe)
In short: as §2

KG1a [16] = experiment: NucView caspase 3 activity assay by flow cytometry; type: cell-based, human; details: 24 h
In short: as §4

[17] = tested on: non-tumor progenitor cells (CD34+); experiment: Cell cycle analysis, propidium iodide flow cytometry; type: cell-based; details: 24 h, within the IC50 ranges used to treat the leukemic cell lines
THP-1 [18] = experiment: Cell cycle analysis, propidium iodide flow cytometry; type: cell-based, human; details: THP-1, IC50 dose, 24 h; vehicle control G0/G1 = 42.3%
In short: as §3

THP-1 [19] = experiment: CellTiter-Glo luminescent cell viability assay; type: cell-based, human; details: THP-1, 24 h, doses 0, 2, 10, 50, 250, 500 µM, p<0.05
In short: as §1

U937 [20] = experiment: NucView caspase 3 activity assay by flow cytometry; type: cell-based, human
In short: as §4

SMILES: C(=C\c1ccccc1)/c1ccccc1 [Trans-Stilbene, Trans-stilbene]
- The lowest dose of polyphenols at which there was a significant inhibition of cell proliferation compared to the vehicle control (JURKAT): 50 µM
- EC50 (non-tumor cells (CD34+) [1]): > 500 µM
- EC50 (THP-1 [2]): > 500 µM
- EC50 (HL60 [3]): 50 µM
- Percentage of cells in G2/M phase of cell cycle (significant accumulation) (KG1a [4]): G2/M =23.7%
- IC50 (KG1a [5]; Homo sapiens, KG-1a, read-out: IC50 (50% inhibition of cellular proliferation)): 250 µM
- The lowest dose of polyphenols at which there was a significant inhibition of cell proliferation compared to the vehicle control (KG1a [5]; KG1a, doses 0, 2, 10, 50, 250, 500 µM, p<0.05): 50 µM
- Percentage of cells in S phase of cell cycle (significant accumulation) (HL60 [6]): S =41.9%
- The lowest dose of polyphenols at which there was a significant inhibition of cell proliferation compared to the vehicle control (K562 [7]): 50 µM
- EC50 (K562 [8]): 460 µM
- Percentage of cells in G0/G1 phase of cell cycle (significant accumulation) (CCRF-CEM [9]): G0/G1 =49.1%
- IC50 ([10]; read-out: IC50 (50% inhibition of cellular proliferation), CD34+ non-tumour control cells, 24 h treatment): 500 µM
- The lowest dose of polyphenols at which there was a significant inhibition of cell proliferation compared to the vehicle control ([10]; CD34+ non-tumour control cells, doses 0, 2, 10, 50, 250, 500 µM, p<0.05): 250 µM
- EC50 (MOLT-3): 400 µM
- EC50 (CCRF-CEM [11]; Homo sapiens, read-out: AP50 (50% induction of apoptosis), Caspase 3 activity assay (C3)): > 500 µM
- The lowest dose of polyphenols at which there was a significant induction of apoptosis compared to the vehicle control (CCRF-CEM [11]; caspase 3 activity, p<0.05): 50 µM
- EC50 (non-tumor cells (CD34+) [12]; read-out: AP50 (50% induction of apoptosis), Caspase 3 activity assay (C3)): > 500 µM
- The lowest dose of polyphenols at which there was a significant induction of apoptosis compared to the vehicle control (non-tumor cells (CD34+) [12]; CD34+ non-tumour control cells, caspase 3 activity, p<0.05): 250 µM
- The lowest dose of polyphenols at which there was a significant induction of apoptosis compared to the vehicle control (HL60 [13]; HL60, caspase 3 activity, 24 h, p<0.05): 50 µM
- EC50 (HL60 [13]; Homo sapiens, HL-60, 24 h, read-out: AP50 (50% induction of apoptosis), Caspase 3 activity assay (C3)): 40 µM
- EC50 (U937 [14]): 225 µM
- EC50 (KG1a [15]): 360 µM
- EC50 (KG1a [16]; Homo sapiens, KG-1a, read-out: AP50 (50% induction of apoptosis), Caspase 3 activity assay (C3)): > 500 µM
- The lowest dose of polyphenols at which there was a significant induction of apoptosis compared to the vehicle control (KG1a [16]; KG1a, caspase 3 activity, p<0.05): 50 µM
- Cell cycle arrest in non-tumour control cells [17]: No Arrest ≤500µM
- Percentage of cells in G0/G1 phase of cell cycle (significant accumulation) (THP-1 [18]): G0/G1 =53%
- The lowest dose of polyphenols at which there was a significant inhibition of cell proliferation compared to the vehicle control (THP-1 [19]): 250 µM
- EC50 (U937 [20]; Homo sapiens, U-937, 24 h, read-out: AP50 (50% induction of apoptosis), Caspase 3 activity assay (C3)): 200 µM
- The lowest dose of polyphenols at which there was a significant induction of apoptosis compared to the vehicle control (U937 [20]; U937, caspase 3 activity, 24 h, p<0.05): 50 µM
